Results on 11 compounds are retold here after ChEMBL document CHEMBL1177891, “Synthesis and bioassay of pyrrolyl oxazolines and thiazolines” (2010).

Each structure is given as a SMILES string.

As a reminder, the inhibition is how much of the control response was suppressed.

Holding throughout (assay type): functional
Experiment [1] concerns Staphylococcus aureus. Put plainly: Antibacterial activity against Staphylococcus aureus at 100 ug/disk after 24 hrs by disk diffusion method. The following applies: read-out: IZ. In outline:
(§1)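 Agar disc diffusion on nutrient agar with NCIM bacteria. 6 mm sterile paper discs moistened with compound in DMSO (100 or 200 μg/disc) placed on pre-inoculated plates. Incubated at 37 °C; growth-inhibition zone diameter measured after 24 h. Chloramphenicol control.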

Experiment [2] has as its system Staphylococcus aureus. In words: Antibacterial activity against Staphylococcus aureus at 200 ug/disk after 24 hrs by disk diffusion method. The note with it: read-out: IZ. Put shortly: as §1
For orientation: A growth-free zone around the sample is the usual read-out of agar diffusion tests.

The subject of experiment [3] is Bacillus subtilis. Put plainly: Antibacterial activity against Bacillus subtilis at 100 ug/disk after 24 hrs by disk diffusion method. The following applies: read-out: IZ. Put shortly:
as §1

For experiment [4], the system named is Bacillus subtilis. In words: Antibacterial activity against Bacillus subtilis at 200 ug/disk after 24 hrs by disk diffusion method. The following applies: read-out: IZ. In outline:
as §1

The subject of experiment [5] is Klebsiella pneumoniae. Put plainly: Antibacterial activity against Klebsiella pneumoniae at 100 ug/disk after 24 hrs by disk diffusion method. The following applies: read-out: IZ. In outline:
as §1

The subject of experiment [6] is Klebsiella pneumoniae. In words: Antibacterial activity against Klebsiella pneumoniae at 200 ug/disk after 24 hrs by disk diffusion method. The note with it: read-out: IZ. Put shortly:
as §1

The subject of experiment [7] is Proteus vulgaris. Put plainly: Antibacterial activity against Proteus vulgaris at 100 ug/disk after 24 hrs by disk diffusion method. The following applies: read-out: IZ. Put shortly:
as §1

In experiment [8] the test system is Proteus vulgaris. In words: Antibacterial activity against Proteus vulgaris at 200 ug/disk after 24 hrs by disk diffusion method. The following applies: read-out: IZ. Put shortly:
as §1

Experiment [9] deals with Fusarium solani. Put plainly: Antifungal activity against Fusarium solani at 100 ug/disk after 48 hrs by disk diffusion method. The following applies: read-out: IZ. Put shortly:
(§2)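 Fungi from NCIM on nutrient agar plates, pre-inoculated. 6 mm paper discs carrying 100 or 200 μg compound in DMSO applied. Plates incubated at 37 °C and inhibition zone diameter measured at 48 h. Ketoconazole control.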

Experiment [10] relates to Fusarium solani. Put plainly: Antifungal activity against Fusarium solani at 200 ug/disk after 48 hrs by disk diffusion method. The following applies: read-out: IZ. Put shortly:
as §2

Experiment [11] deals with Curvularia lunata. Put plainly: Antifungal activity against Curvularia lunata at 100 ug/disk after 48 hrs by disk diffusion method. The following applies: read-out: IZ. In outline:
as §2

The subject of experiment [12] is Curvularia lunata. In words: Antifungal activity against […] lunata at 200 ug/disk after 48 hrs by disk diffusion method. The following applies: read-out: IZ. Put shortly: as §2
The subject of experiment [13] is Aspergillus niger. Put plainly: Antifungal activity against Aspergillus niger at 100 ug/disk after 48 hrs by disk diffusion method. The note with it: read-out: IZ. Put shortly:
as §2

Experiment [14] has as its system Aspergillus niger. Put plainly: Antifungal activity against Aspergillus niger at 200 ug/disk after 48 hrs by disk diffusion method. The following applies: read-out: IZ. Put shortly: as §2
Experiment [15] in a line: Antioxidant activity assessed as inhibition of nitric oxide production at 100 uM. Put shortly:
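Sodium nitroprusside ([…]) in phosphate buffer pH 7.4 incubated with 100 μM compound (dioxane/methanol) at 25 °C for 120 min; solvent-only control. Aliquots mixed 1:1 with Griess reagent (1% sulfanilamide, 0.1% N-naphthylethylenediamine, 2% phosphoric acid). Absorbance at 546 nm, triplicate.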

Experiment [16] has as its system Radical scavenging activity. Put plainly: Antioxidant activity assessed as DPPH radical scavenging activity at 100 uM. In outline:
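Compound (100 μM) added to 100 μM DPPH in dioxane/ethanol. Kept at ambient temperature 20 min, then absorbance read at 517 nm. Percent DPPH scavenging taken from difference between test and control.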
For orientation: Loss of DPPH colour is used to gauge radical scavenging.

The nature of experiment [17]: Antioxidant activity assessed as increase in reducing power at 100 uM. In outline: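 Oyaizu method. Compound at 100 μM in methanol mixed with 0.2 M phosphate buffer pH 6.6 and 1% potassium ferricyanide, 50 °C for 20 min. 10% TCA added, then centrifuged 3000 rpm for 10 min. Upper layer mixed with water and 0.1% FeCl3; absorbance read at 700 nm.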

As for `Cc1ccc(S(=O)(=O)/C=C/S(=O)(=O)CC2=NCCS2)cc1`, the zone of inhibition at 100 µg/disc in experiment [1] came to 20 mm; in [3] it was 19 mm; in experiment [5], 17 mm; in experiment [7], 15 mm; in experiment [9], 22 mm; in [11], 21 mm. The zone of inhibition at 100 µg/disc in [13] stood at 20 mm. For the same compound, the zone of inhibition at 200 µg/disc was 23 mm in experiment [2]; 21 mm in [4]; 20 mm in experiment [6]; 18 mm in [8]; 25 mm in experiment [10]; 24 mm in experiment [12]. Moreover, the zone of inhibition at 200 µg/disc in experiment [14] stood at 23 mm. Moreover, the results for the inhibition in [15], in experiment [16] and in experiment [17] were 21.7%, 22.2% and 21.2%, respectively.
On to `O=S(=O)(CC1=NCCO1)c1c[nH]cc1S(=O)(=O)c1ccccc1`, for which the zone of inhibition at 100 µg/disc in [1] was found to be 15 mm; in experiment [3] it was 16 mm; in [5], 14 mm; in experiment [7] it was 13 mm; in experiment [9], 18 mm; in experiment [11], 19 mm. Moreover, the zone of inhibition at 100 µg/disc in experiment [13] is 20 mm. The zone of inhibition at 200 µg/disc in [2] came to 19 mm; in experiment [4] it was 18 mm; in experiment [6], 17 mm; in experiment [8], 15 mm; in experiment [10] it was 22 mm; in [12] it was 23 mm. Moreover, the zone of inhibition at 200 µg/disc in experiment [14] worked out at 22 mm. Besides, the inhibition in [15] came to 87.7%; in experiment [16] it was 88.3%; in [17], 86.8%.
Consider `O=S(=O)(/C=C/S(=O)(=O)c1ccc(Cl)cc1)CC1=NCCS1`, for which the zone of inhibition at 100 µg/disc was 27 mm in [1]; 29 mm in [3]; 22 mm in [5]; 21 mm in [7]; 29 mm in experiment [9]; 24 mm in experiment [11]. The zone of inhibition at 100 µg/disc in experiment [13] stood at 27 mm. The zone of inhibition at 200 µg/disc in experiment [2] is 28 mm; in experiment [4], 31 mm; in experiment [6] it was 23 mm; in experiment [8] it was 22 mm; in experiment [10], 31 mm; in [12], 28 mm. In addition, in experiment [14], the zone of inhibition at 200 µg/disc was determined as 29 mm. Further, the inhibition is 32.3% in [15], 33.5% in experiment [16] and 28.3% in experiment [17].
As for `O=S(=O)(CC1=NCCO1)c1c[nH]cc1S(=O)(=O)c1ccc(Cl)cc1`, the zone of inhibition at 100 µg/disc in [1] came out at 17 mm; in experiment [3], 16 mm; in experiment [5], 15 mm; in experiment [7] it was 12 mm; in experiment [9] it was 21 mm; in experiment [11], 20 mm. For the same compound, the zone of inhibition at 100 µg/disc in [13] worked out at 21 mm. For the same compound, the zone of inhibition at 200 µg/disc in experiment [2] worked out at 19 mm; in experiment [4], 19 mm; in experiment [6] it was 17 mm; in experiment [8], 14 mm; in [10], 23 mm; in [12], 23 mm. Also, the zone of inhibition at 200 µg/disc in experiment [14] came to 22 mm. In addition, the inhibition in experiment [15] is 92.1%; in experiment [16] it was 91.5%; in [17], 89.4%.
As for `O=S(=O)(/C=C/S(=O)(=O)c1ccccc1)CC1=NCCS1`, the zone of inhibition at 100 µg/disc stood at 21 mm in experiment [1]; 22 mm in [3]; 19 mm in experiment [5]; 17 mm in experiment [7]; 26 mm in experiment [9]; 24 mm in experiment [11]. For the same compound, the zone of inhibition at 100 µg/disc in [13] was 26 mm. The zone of inhibition at 200 µg/disc in experiment [2] turned out to be 24 mm; in experiment [4], 23 mm; in experiment [6] it was 21 mm; in [8] it was 18 mm; in experiment [10], 29 mm; in experiment [12] it was 26 mm. Besides, in experiment [14], the zone of inhibition at 200 µg/disc stood at 28 mm. For the same compound, the inhibition is 30.4% in [15], 29.3% in [16] and 29.3% in experiment [17].
In the case of `O=S(=O)(/C=C/S(=O)(=O)c1ccccc1)CC1=NCCO1`, the zone of inhibition at 100 µg/disc in [1] came to 11 mm; in experiment [3] it was 10 mm; in experiment [9], 14 mm; in experiment [11] it was 16 mm; in experiment [13], 17 mm. In addition, the zone of inhibition at 200 µg/disc was 13 mm in [2]; 12 mm in [4]; 15 mm in [10]; 18 mm in experiment [12]; 19 mm in [14]. Further, the inhibition worked out at 82.1% in [15], 83.7% in experiment [16] and 79.5% in experiment [17].
`Cc1cc(C(C)(C)C)c(O)c(C(C)(C)C)c1`: the inhibition in experiment [17] came out at 92.3%.
On to `Cc1ccc(S(=O)(=O)c2c[nH]cc2S(=O)(=O)CC2=NCCO2)cc1`, for which the zone of inhibition at 100 µg/disc is 12 mm in experiment [1]; 13 mm in [3]; 10 mm in experiment [5]; 11 mm in experiment [7]; 18 mm in experiment [9]; 17 mm in [11]. Besides, the zone of inhibition at 100 µg/disc in experiment [13] turned out to be 17 mm. Also, the zone of inhibition at 200 µg/disc in experiment [2] was found to be 15 mm; in experiment [4], 14 mm; in experiment [6], 13 mm; in [8] it was 13 mm; in [10], 20 mm; in experiment [12], 21 mm. For the same compound, the zone of inhibition at 200 µg/disc in [14] was 21 mm. Besides, the inhibition was determined as 78.5% in [15], 76.1% in experiment [16] and 77.3% in experiment [17].
With `Cc1ccc(S(=O)(=O)/C=C/S(=O)(=O)CC2=NCCO2)cc1`, the zone of inhibition at 100 µg/disc is 10 mm in experiment [1]; 9 mm in [3]; 14 mm in [9]; 18 mm in experiment [11]; 14 mm in experiment [13]. For the same compound, the zone of inhibition at 200 µg/disc in experiment [2] turned out to be 13 mm; in experiment [4], 11 mm; in experiment [10] it was 17 mm; in [12], 19 mm; in [14], 16 mm. Besides, the inhibition in experiment [15] came to 74.2%; in experiment [16] it was 73.9%; in experiment [17], 73.5%.
`O=S(=O)(/C=C/S(=O)(=O)c1ccc(Cl)cc1)CC1=NCCO1`: the zone of inhibition at 100 µg/disc was 13 mm in experiment [1]; 12 mm in experiment [3]; 10 mm in experiment [5]; 9 mm in experiment [7]; 16 mm in experiment [9]; 18 mm in experiment [11]. The zone of inhibition at 100 µg/disc in [13] worked out at 17 mm. Besides, the zone of inhibition at 200 µg/disc turned out to be 15 mm in experiment [2]; 14 mm in experiment [4]; 12 mm in [6]; 10 mm in experiment [8]; 19 mm in [10]; 20 mm in experiment [12]. Further, the zone of inhibition at 200 µg/disc in experiment [14] turned out to be 20 mm. For the same compound, the inhibition in experiment [15] amounted to 85.5%; in experiment [16], 86.6%; in experiment [17] it was 82.7%.
Consider `O=C1O[C@H]([C@@H](O)CO)C(O)=C1O`, for which the inhibition in experiment [15] is 96.9%; in experiment [16], 95.4%.
